From PubChem BioAssay
DENV2 CPE = inhibitors of DENV2 cytopathic effect, primary screen, cell-based, plate reader, single concentration. DENV2-infected cells, cytopathic effect rescue. CPE inhibition, % at 9.99 µM. 350,000 tested, 1.7% active. AID 651640, 2012; in the data active = CPE inhibition above about 20%, passing the limit was not always enough; inconclusive = no clear call, values can overlap the other calls; tested in BHK-21 cells;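 also: 0% = median of neutral control wells and 100% = median of positive control wells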
E-sel inducer = E-selectin induction in HUVECs, primary screen, imaging, HUVEC, immunofluorescence imaging, single point; P16581; activation, % at 7.58 µM; normalized: neutral wells 0, TNF-alpha wells 100; AID 686992, 2013; 260,000 tested, 0.37% active;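 active = mean E-selectin-positive cell signal at least 10% of the positive control, reached in at least 60% of replicates, without over 20% cell loss; inconclusive = no rule given, readout overlaps actives, possibly toxicity-flagged; inactive = the rest, including those meeting only one limit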
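Test system: HUVEC; input: 3,000 HUVEC/well; measured by: immunofluorescence imaging; read-out: % PE-positive cells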
SIRT5 block = SIRT5 desuccinylase inhibitors, primary screen, biochemical, fluorescence imaging, single point, set 5; 330,000 tested, 1.1% active; Purified SirT5, succinyl-peptide AMC, trypsin-coupled fluorescence; inhibition, % at 15 µM; NAD-dependent protein deacylase sirtuin-5, mitochondrial (Homo sapiens), Q9NXA8; in the data active = inhibition above about 15%; inconclusive = no clear call, values can overlap the other calls
PglD DTNB = C. jejuni PglD acetyltransferase inhibitors, primary screen, biochemical, DTNB colorimetric, single point. UDP-N-acetylbacillosamine N-acetyltransferase PglD (Campylobacter jejuni). purified PglD enzyme, DTNB colorimetric CoA detection. inhibition, % at 12.5 µM. 360,000 tested, 0.098% active; in the data active = inhibition above about 16%, passing the limit was not always enough; inconclusive = no clear call, values can overlap the other calls
ERAP1 inh = human ERAP1 aminopeptidase inhibitors, primary screen, biochemical, single point, plate reader | recombinant ERAP1, Leu-AMC fluorescence, 60 min | 340,000 tested, 0.15% active | inhibition, % at 10.7 µM;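 active = mean replicate inhibition of at least 30%, or all replicates individually reaching that 30% level; inactive = mean below 30% and not every replicate reaching it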;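 also: 0% = neutral control wells and 100% = L-leucinethiol positive control wells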
Target sequence (Q9NZ08 whole entry, looked up): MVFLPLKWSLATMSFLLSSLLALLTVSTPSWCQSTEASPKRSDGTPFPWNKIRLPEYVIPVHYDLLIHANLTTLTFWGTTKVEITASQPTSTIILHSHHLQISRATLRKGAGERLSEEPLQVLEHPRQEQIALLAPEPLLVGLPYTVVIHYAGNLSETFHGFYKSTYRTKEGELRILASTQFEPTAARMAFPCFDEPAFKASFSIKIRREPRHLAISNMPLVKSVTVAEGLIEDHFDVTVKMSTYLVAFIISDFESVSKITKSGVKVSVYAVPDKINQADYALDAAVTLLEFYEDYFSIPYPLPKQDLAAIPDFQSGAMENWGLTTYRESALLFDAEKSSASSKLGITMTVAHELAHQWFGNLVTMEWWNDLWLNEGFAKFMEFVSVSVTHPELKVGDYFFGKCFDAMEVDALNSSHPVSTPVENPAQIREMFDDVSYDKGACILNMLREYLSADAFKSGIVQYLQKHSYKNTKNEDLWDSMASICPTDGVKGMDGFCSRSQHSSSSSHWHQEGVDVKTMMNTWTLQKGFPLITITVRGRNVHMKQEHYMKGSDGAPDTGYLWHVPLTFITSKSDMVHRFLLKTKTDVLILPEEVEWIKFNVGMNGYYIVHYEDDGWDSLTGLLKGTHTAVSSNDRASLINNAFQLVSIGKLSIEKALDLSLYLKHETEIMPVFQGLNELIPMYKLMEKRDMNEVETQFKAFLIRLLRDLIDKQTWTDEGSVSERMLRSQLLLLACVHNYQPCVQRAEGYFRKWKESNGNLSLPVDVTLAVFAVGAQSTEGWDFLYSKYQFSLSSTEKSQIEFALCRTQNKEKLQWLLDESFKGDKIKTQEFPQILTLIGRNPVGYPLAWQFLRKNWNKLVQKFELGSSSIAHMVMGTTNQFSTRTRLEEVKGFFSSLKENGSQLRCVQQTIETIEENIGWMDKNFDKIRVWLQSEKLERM
* marks the source's active call; other numbers are inactive results; ? = inconclusive; nt = no result given; ! = repeats disagree. Most compounds without a hit are left out; they make up all but 2.5% or so of the library.

SMILES	DENV2 CPE	E-sel inducer	SIRT5 block	PglD DTNB	ERAP1 inh
O=[N+]([O-])c1cccc(NC(=S)N2CCc3ccccc32)c1	69.5*	nt	1.8	3.3	-0.1
CCOc1ccc(C(=O)Nc2cc(NC(=O)c3ccc(OCC)c(Cl)c3)cc(C(=O)O)c2)cc1Cl	2.4	nt	15.3*	nt	7.3
C[C@@H]1CN([C@@H](C)CO)C(=O)c2cccc(NC(=O)C3CCCCC3)c2O[C@@H]1CN(C)C(=O)NC1CCCCC1	32.6*!	-0.3	2.8	-1.4	-2.8
Cc1noc(C)c1NC(=O)NC[C@@H]1CC[C@@H]2[C@@H](CN2Cc2cccc(-c3ccccn3)c2)O1	?	nt	1.3	nt	6.0
CCO[C@H]1OC(C(=O)NC2CC2)=C[C@@H](c2coc3ccccc3c2=O)[C@@H]1CCCO	-5.3	0.0	-1.5	-17.4	-0.5
O=C(CCCCC(=O)NCCCc1ccccc1)NCCCc1ccccc1	-2.1	nt	nt	5.2	0.4
CCCCN1C(=O)/C(=C/C=C2\SCCN2C)SC1=S	4.0	38.5*	5.0	nt	-1.1
COc1nc(-c2ccccc2)cc(-c2ccc3c(c2)OCO3)c1C#N	-0.7	3.5	-5.0	nt	2.0
CC(C)NC(=O)N(C)C[C@@H]1Oc2ccc(NC(=O)Cc3cn(C)c4ccccc34)cc2C(=O)N([C@@H](C)CO)C[C@H]1C	79.8*	-14.9	0.1	-1.5	-4.3
CC(OC(=O)CCN1C(=O)C2CC=CCC2C1=O)C(=O)c1ccc(F)cc1 (stereo not drawn)	10.0	-1.5	1.5	-1.2	1.8
C[C@@H]1CN([C@H](C)CO)C(=O)c2cc(-c3ccncc3)cnc2O[C@@H]1CN(C)C(=O)c1ccccc1F	-2.4	1.0	3.0	1.2	2.4
CCCc1cn(CC[C@@H]2CC[C@H](NC(=O)C3CCCCC3)[C@@H](CO)O2)nn1	19.4	-0.5	15.7*	-0.3	0.2
O=C(c1ccccc1)N1CC[C@@H]2[C@@H](CO)Nc3ccc(-c4ccccc4F)cc3[C@@H]21	33.1*	0.1	1.3	1.3	1.8
COc1ccc2c3c(n(C)c2c1)[C@H](CO)N(S(C)(=O)=O)CC31CCN(C(=O)C2CC2)CC1	30.8*	-0.1	-3.1	nt	-0.1
CN(C)C(=O)C[C@H]1CC[C@@H]2[C@H](COC[C@@H](O)CN2C(=O)c2ccncc2)O1	0.1	0.0	16.3*	-2.5	-3.6
C[C@@H]1CCCCO[C@H](CN(C)S(=O)(=O)c2ccc(F)cc2)[C@@H](C)CN([C@H](C)CO)C(=O)c2cc(NS(C)(=O)=O)ccc2O1	10.9	1.1	-3.7	4.3	-3.7
Cc1ccc(-c2nnc(SCCC(=O)N3CCOCC3)o2)cc1	-1.9	1.1	6.7	nt	-3.3
Cc1ccc(C(=O)N2CC(=O)Nc3ccc(F)cc3C2c2ccccc2)cc1 (stereo not drawn)	17.8	0.1	15.5*	-2.6	2.5
CN1c2ccccc2C(O)=C(C(=S)Nc2ccc(Cl)cc2)S1(=O)=O	nt	nt	nt	1.8	nt
CSc1ccc(S(=O)(=O)NCCOc2ccccc2C)cc1	nt	nt	-0.1	nt	6.0
C/C(=N\NC(=O)CN1CCN(S(=O)(=O)c2ccc(C)cc2)CC1)c1ccc(O)cc1	nt	-0.4	15.0*	2.8	nt
COc1ccc(NC(=O)Nc2ccc3c(c2)C(=O)N([C@@H](C)CO)C[C@@H](C)[C@H](CN(C)S(=O)(=O)c2ccc(Cl)cc2)OCCCC[C@@H](C)O3)cc1	36.0*	nt	-2.4	2.9	2.4
O=C(NC(c1ccc(Cl)cc1)c1cnccn1)C1CCN(Cc2ccc(Oc3ccccc3)cc2)CC1 (stereo not drawn)	84.3*	0.2	-0.3	0.3	4.0
CO[C@H]1CN(C)C(=O)c2cccc(C#N)c2OCC[C@@H]2CC[C@@H](OC)[C@@H](CN(C)C(=O)[C@@H]1C)O2	-5.4	0.2	-1.8	1.3	-3.1
COc1cccc(S(=O)(=O)Nc2ccc3c(c2)C(=O)N(C)C[C@@H](OC)[C@H](C)CN[C@@H](C)CO3)c1	-3.9	0.0	-1.2	5.6	-1.2
SMILES	DENV2 CPE	E-sel inducer	SIRT5 block	PglD DTNB	ERAP1 inh
Cc1cc2nc(NCCCO)n(CC(=O)c3cc(C(C)(C)C)c(O)c(C(C)(C)C)c3)c2cc1C	32.3*	0.0	nt	0.1	nt
COc1ccc(CN(C)C[C@@H]2Oc3ccc(NS(=O)(=O)c4ccc(C)cc4)cc3C(=O)N([C@H](C)CO)C[C@H]2C)cc1	-5.3	1.6	-2.9	5.3	-7.2
CN(C)C1(CNC(=O)C2CCN(S(=O)(=O)c3cc(Cl)ccc3Cl)CC2)CCCCC1	3.8	70.2*	-2.2	2.6	0.1
CCC(=O)N1CC2(C1)[C@@H](c1ccccc1)[C@H](CO)N2C(=O)c1cccnc1	72.4*	-0.1	0.9	nt	-2.4
C/C=C/c1ccc([C@@H]2[C@H](CO)N(CC3CC3)C23CN(S(C)(=O)=O)C3)cc1	-2.2	-0.1	-0.6	nt	1.0
Cc1ccc(N2CCN(S(=O)(=O)c3c(C)nc4sccn4c3=O)CC2C)cc1 (stereo not drawn)	-2.4	nt	4.4	-1.4	8.0
C[C@H]1CN([C@@H](C)CO)C(=O)c2cc(NS(=O)(=O)c3ccc(F)cc3)ccc2O[C@H]1CN(C)C(=O)Nc1ccccc1	27.3*	-0.2	-1.0	6.4	-3.9
COc1ccc(S(=O)(=O)N(C)C[C@H]2Oc3ccc(NC(=O)CCC(F)(F)F)cc3CC(=O)N([C@H](C)CO)C[C@H]2C)cc1	1.3	1.2	-4.4	5.4	-1.8
CCOc1ccc(NC(=O)CN(c2ccc(OCC)cc2)S(=O)(=O)c2c(C)[nH]c(=O)[nH]c2=O)cc1	4.0	1.0	-0.1	nt	3.1
N#Cc1c(Cl)cccc1N1CCSCC1	36.2*	-0.2	-0.4	nt	-8.0
Cc1cccc(N2CCN(c3nc4ccc(Cl)cc4n4cnnc34)CC2)c1C	-11.3	152.4*	11.9	nt	-3.0
Cc1ccc(OCC(=O)Nc2ccc(S(=O)(=O)Nc3cc(C)nc(C)n3)cc2)cc1	17.2	nt	-4.7	3.1	0.5
Cc1ccc(NC(=O)CN2CCOCC2)cc1Cl	8.1	45.8*	25.3*	1.1	3.5
Cn1c(-c2ccccc2)cnc1NCc1ccc(-c2ccccc2)cc1	-11.7	-0.7	1.0	-0.5	-1.5
CC(C)S(=O)(=O)N1CCCC(c2cc(C(=O)NCc3cccnc3)no2)C1 (stereo not drawn)	-3.3	1.5	nt	-3.0	-4.1
O=S(=O)(Nc1cccc(-n2cnnn2)c1)c1cccc(Cl)c1	59.3*	nt	3.0	nt	1.2
c1ccc(-c2ccc3[nH]ccc3c2)cc1	87.5*	0.1	-0.3	0.1	-0.1
COc1ccc([Si](C)(C)[C@H]2[C@H](CCn3cc([C@H](O)c4ccccc4)nn3)O[C@@]3(C(=O)N(Cc4cccc(N5CCOC5=O)c4)c4ccccc43)[C@@H]2C)cc1	7.1	nt	22.6*	-1.1	1.1
C/C(=N\NC(=O)c1cc(-c2ccccc2C)nc2ccccc12)c1cccnc1	13.6	49.6*	-0.8	0.2	2.6
Cc1cccc(NC(=O)Cc2nnc(NC(=O)Nc3ccccc3F)s2)c1	0.6	-0.9	0.7	nt	4.9
